Measured values: paper PMC9043816 (RSC Advances, 2021)
Values joined by “and” are separate entries in the source; they are usually repeats but may differ in a detail not shown here. Equal entries are not always repeated. Where two headings read alike, the source gives them in different places.

What was measured:
[1] = test system: human cervical carcinoma cell line (HeLa); test: MTS cytotoxicity assay, HeLa; type: cell-based
Method in brief: (§1)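 Cells grown in DMEM or RPMI 1640 with 10% FBS and penicillin/streptomycin (37 °C, 5% CO2), seeded at 4000–6000 cells per mL, then after 24 h treated for 48 h with several concentrations (DMSO stock 100 mM). Medium replaced, MTS added for 3 h at 37 °C, A492 read. Inhibition % relative to untreated and blank; IC50 by curve fitting; at least three wells per concentration.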

[2] = test system: human tongue carcinoma cell line (SCC-15); test: MTS cytotoxicity assay, SCC-15; type: cell-based
Method in brief: as §1

[3] = test system: human breast carcinoma cell line (MCF-7); test: MTS cytotoxicity assay, MCF-7; type: cell-based
Method in brief: as §1

[4] = test system: human hepatoma carcinoma cell lines (HepG2); test: MTS cytotoxicity assay, HepG2; type: cell-based
Method in brief: as §1

HeLa cells [5] = test: 7-AAD/annexin V flow cytometry apoptosis assay; type: cell-based, human; settings: 100 nM
Method in brief: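 HeLa cells seeded at 1 × 10^5 cells per mL, grown overnight, then exposed to test compound (25, 50 or 100 nM final) for 24, 36 or 48 h. Cells were washed in cold PBS, trypsinized, and stained with annexin V-FITC plus 7-AAD for 15 min at room temperature in the dark. Analysed by flow cytometry; apoptotic % = early (annexin V+) plus late (annexin V+/7-AAD+).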

HeLa cells [6] = test: Wound healing assay; type: cell-based, human; settings: serum starved
Method in brief: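 HeLa cells seeded at 2.5 × 10^5 cells per mL and grown to about 90% confluence; monolayer scratched with p10 tips, washed twice in PBS. Serum-free medium with test compound (25, 50, 100 nM final) or DMSO for 48 h. Gaps photographed at 0, 24, 48 h (10× magnification); healing rate from change in wound area; three independent experiments.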

p53 = test: Western blotting, p53 expression in HeLa cells; type: cell-based, human; settings: 25 nM, 50 nM and 100 nM, 48 h
Method in brief: (§2)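 HeLa cells seeded at 1 × 10^5 cells per mL overnight, then given test compound (25, 50, 100 nM final) for 48 h. Lysed on ice 20 min; protein quantified by BCA. Equal protein run on SDS-PAGE and transferred to PVDF, then blocked in 5% nonfat milk. Primary antibodies (p53, Bcl-2, Bax, GAPDH loading) overnight at 4 °C; peroxidase secondary 2 h; chemiluminescent detection.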

Bcl-2 = test: Western blotting, Bcl-2 expression in HeLa cells; type: cell-based, human; settings: 25 nM, 50 nM and 100 nM, 48 h
Method in brief: as §2

[7] = test system: human umbilical vein endothelial cells (HUVEC); test: MTS cytotoxicity assay, HUVEC normal cells; type: cell-based; settings: read-out: IC50 HUVEC, 48 h treatment
Method in brief: as §1

Bax = test: Western blotting, Bax expression in HeLa cells; type: cell-based, human; settings: 25 nM, 50 nM and 100 nM, 48 h
Method in brief: as §2

[8] = test system: 94 different cancer cell lines; settings: read-out: IC50 values against 94 different cancer cell lines; in vitro; cited from earlier work
[9] = test system: Bel-7402, MCF-7 and MIA-PaCa cells; settings: 250 mg kg^−1, i.p.; cited from earlier work
[10] = test system: normal cells, such as HFL, PrEC, HMEC and HUVEC; settings: unless its concentration exceeded 5–10 μM; cited from earlier work
BT20 cells = settings: 200 mg kg^−1, i.p.; cited from earlier work
[11] = Homo sapiens, HeLa, 48 h, read-out: IC50 HeLa, MTS, 48 h treatment
[12] = Homo sapiens, SCC-15, 48 h, read-out: IC50 SCC-15, MTS, 48 h treatment
[13] = Homo sapiens, MCF7, 48 h, read-out: IC50 MCF-7, MTS, 48 h treatment
[14] = Homo sapiens, HepG2, 48 h, read-out: IC50 HepG2, MTS, 48 h treatment

Structure (SMILES): COc1ccc(C[S+]([O-])c2ccc3ccccc3c2)cc1N (stereo not shown) [12a, 2-Methoxy-5-((naphthalen-2-ylsulfinyl)methyl)aniline]
- IC50 [1, 11]: 173 ± 31 nM
- IC50 [2, 12]: 148 ± 27 nM
- IC50 [3, 13]: 681 ± 48 nM
- IC50 [4, 14]: 434 ± 38 nM

Structure (SMILES): COc1ccc(CS(=O)(=O)c2ccc3ccccc3c2)cc1N [12b, 2-Methoxy-5-((naphthalen-2-ylsulfonyl)methyl)aniline]
- IC50 [1, 11]: 30 ± 5 nM
- IC50 [2, 12]: 28 ± 6 nM
- IC50 [3, 13]: 110 ± 14 nM
- IC50 [4, 14]: 43 ± 7 nM

Structure (SMILES): COc1ccc(C[S+]([O-])c2ccc3cc(Br)ccc3c2)cc1N (stereo not shown) [12c, 5-(((6-Bromonaphthalen-2-yl)sulfinyl)methyl)-2-methoxyaniline]
- IC50 [1, 11]: 92 ± 9 nM
- IC50 [2, 12]: 264 ± 27 nM
- IC50 [3, 13]: 858 ± 88 nM
- IC50 [4, 14]: 1310 ± 91 nM

Structure (SMILES): COc1ccc(CS(=O)(=O)c2ccc3cc(Br)ccc3c2)cc1N [12d, 5-(((6-Bromonaphthalen-2-yl)sulfonyl)methyl)-2-methoxyaniline]
- IC50 [1, 11]: 64 ± 5 nM
- IC50 [2, 12]: 78 ± 2 nM
- IC50 [3, 13]: 95 ± 8 nM
- IC50 [4, 14]: 402 ± 35 nM

Structure (SMILES): COc1ccc(CSc2ccc3ccccc3c2)cc1N [12e, 2-Methoxy-5-((naphthalen-2-ylthio)methyl)aniline]
- IC50 [1, 11]: 4060 ± 316 nM
- IC50 [2, 12]: 2210 ± 314 nM
- IC50 [3, 13]: 17500 ± 2320 nM
- IC50 [4, 14]: 42600 ± 3810 nM

Structure (SMILES): COc1ccc(C[S+]([O-])c2ccc3ccccc3c2)cc1NCC(=O)O (stereo not shown) [15a, (2-Methoxy-5-((naphthalen-2-ylsulfinyl)methyl)phenyl)glycine]
- IC50 [1, 11]: 230 ± 4 nM
- IC50 [2, 12]: 722 ± 29 nM
- IC50 [3, 13]: 2030 ± 73 nM
- IC50 [4, 14]: 5080 ± 318 nM

Structure (SMILES): COc1ccc(CS(=O)(=O)c2ccc3ccccc3c2)cc1NCC(=O)O [15b, (2-Methoxy-5-((naphthalen-2-ylsulfonyl)methyl)phenyl)glycine]
- IC50 ([1]; read-out: IC50 HeLa, MTS, 48 h treatment): 64 ± 5 nM
- IC50 ([2]; read-out: IC50 SCC-15, MTS, 48 h treatment): 15 ± 2 nM
- IC50 ([3]; read-out: IC50 MCF-7, MTS, 48 h treatment): 29 ± 1 nM
- apoptotic values (early and late apoptotic states) (HeLa cells [5]; 24 h): 9.2%
- apoptotic values (early and late apoptotic states) (HeLa cells [5]; 36 h): 30.2%
- apoptotic values (early and late apoptotic states) (HeLa cells [5]; 48 h): 53.2%
- Wound healing rate (HeLa cells [6]; 25 nM, 24 h, control 46.4): 20.0% and 20.0 ± 3.5 %
- Wound healing rate (HeLa cells [6]; 25 nM, 48 h, control 70.8): 32.0% and 32.0 ± 6.1 %
- Wound healing rate (HeLa cells [6]; 50 nM, 24 h, control 46.4): 13.2 ± 2.2 %
- Wound healing rate (HeLa cells [6]; 50 nM, 48 h, control 70.8): 15.5 ± 3.4 %
- Wound healing rate (HeLa cells [6]; 100 nM, 24 h, control 46.4): 3.9% and 3.9 ± 3.0 %
- Wound healing rate (HeLa cells [6]; 100 nM, 48 h, control 70.8): 4.4% and 4.4 ± 2.7 %
- levels of the proapoptotic protein p53 (p53): increased significantly
- expression of antiapoptotic protein Bcl-2 (Bcl-2): down-regulation
- IC50 [7]: 1060 ± 48 nM
- IC50 ([4]; read-out: IC50 HepG2, MTS, 48 h treatment): 390 ± 13 nM
- expression of proapoptotic protein Bax (Bax): up-regulation

Structure (SMILES): COc1cc(OC)c(/C=C/S(=O)(=O)Cc2ccc(OC)c(NCC(=O)O)c2)c(OC)c1 [Rigosertib, reference compound]
- IC50 [8]: 50 to 250 nM
- tumor growth in mouse xenograft models [9]: significantly suppress tumor growth
- IC50 [1, 11]: 65 ± 5 nM
- IC50 [2, 12]: 35 ± 3 nM
- IC50 [3, 13]: 22 ± 3 nM
- anti-proliferative effect on normal cells [10]: little or no anti-proliferative effect
- IC50 [4, 14]: 108 ± 17 nM
- tumor growth in mouse xenograft model (BT20 cells): remarkably inhibit tumor growth
